# Data reported in ChEMBL document CHEMBL1687776, “Origin and molecular evolution of the determinant of methicillin resistance in staphylococci” (2010).
# Legend:
# [1] = tested on: Staphylococcus vitulinus; test: Antibacterial activity against methicillin-resistant mecA-positive Staphylococcus vitulinus SVMP02 by agar dilution method; type: functional; details: Mammaliicoccus vitulinus
# Method in brief: (§1)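 MIC by agar dilution on Mueller-Hinton agar per CLSI guidance; resistance judged against CLSI breakpoints. Strains were animal or food isolates (type strains for S. sciuri subspecies), typed by hsp60 and/or sodA sequencing; mecA homologue carriage checked by PCR with degenerate primers. Agents tested: oxacillin, ampicillin, ceftizoxime, ceftriaxone, cefoxitin.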
# [2] = tested on: Staphylococcus vitulinus; test: Antibacterial activity against mecA-negative Staphylococcus vitulinus SVMN05 by agar dilution method; type: functional; details: Mammaliicoccus vitulinus; method in brief: as §1
# [3] = tested on: Staphylococcus fleurettii; test: Antibacterial activity against methicillin-resistant mecA-positive Staphylococcus fleurettii SFMP03 by agar dilution method; type: functional; details: Mammaliicoccus fleurettii; method in brief: as §1
# [4] = tested on: Staphylococcus vitulinus; test: Antibacterial activity against mecA-negative Staphylococcus vitulinus SVMN02 by agar dilution method; type: functional; details: Mammaliicoccus vitulinus; method in brief: as §1
# [5] = tested on: Staphylococcus vitulinus; test: Antibacterial activity against mecA-negative Staphylococcus vitulinus SVMN04 by agar dilution method; type: functional; details: Mammaliicoccus vitulinus; method in brief: as §1
# [6] = tested on: Staphylococcus vitulinus; test: Antibacterial activity against mecA-negative Staphylococcus vitulinus SVMN10 by agar dilution method; type: functional; details: Mammaliicoccus vitulinus
# Method in brief: (§2)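 MIC by agar dilution on Mueller-Hinton agar following CLSI guidelines. Resistance was assigned using CLSI breakpoints. Agents tested were oxacillin, ampicillin, ceftizoxime, ceftriaxone and cefoxitin. Strains were from animal or food sources and identified by hsp60 and/or sodA sequencing. mecA absence was assessed by PCR with degenerate primers for mecA and its homologues.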
# [7] = Antibacterial activity against methicillin-resistant mecA-positive Staphylococcus sciuri subsp. rodentium ATCC 700061T by agar dilution method; type: functional; details: Mammaliicoccus sciuri; method in brief: as §1
# [8] = Antibacterial activity against mecA-positive Staphylococcus sciuri subsp. carnaticus ATCC 700058T by agar dilution method; details: Mammaliicoccus sciuri
# [9] = tested on: Staphylococcus vitulinus; test: Antibacterial activity against methicillin-resistant mecA-positive Staphylococcus vitulinus SVMP03 by agar dilution method; type: functional; details: Mammaliicoccus vitulinus; method in brief: as §1
# [10] = tested on: Staphylococcus vitulinus; test: Antibacterial activity against mecA-negative Staphylococcus vitulinus SVMN03 by agar dilution method; type: functional; details: Mammaliicoccus vitulinus; method in brief: as §2
# [11] = tested on: Staphylococcus fleurettii; test: Antibacterial activity against methicillin-resistant mecA-positive Staphylococcus fleurettii SFMP01(CCUG 43834T) by agar dilution method; type: functional; details: Mammaliicoccus fleurettii; method in brief: as §1
# [12] = tested on: Staphylococcus fleurettii; test: Antibacterial activity against methicillin-resistant mecA-positive Staphylococcus fleurettii SFMP06 by agar dilution method; type: functional; details: Mammaliicoccus fleurettii; method in brief: as §1
# [13] = tested on: Staphylococcus vitulinus; test: Antibacterial activity against mecA-negative Staphylococcus vitulinus SVMN14 by agar dilution method; type: functional; details: Mammaliicoccus vitulinus; method in brief: as §1
# [14] = tested on: Mammaliicoccus lentus; test: Antibacterial activity against mecA-negative Staphylococcus lentus ATCC 29070T by agar dilution method; type: functional; method in brief: as §2
# [15] = tested on: Staphylococcus vitulinus; test: Antibacterial activity against mecA-negative Staphylococcus vitulinus SVMN08 by agar dilution method; type: functional; details: Mammaliicoccus vitulinus; method in brief: as §2
# [16] = tested on: Staphylococcus vitulinus; test: Antibacterial activity against methicillin-resistant mecA-positive Staphylococcus vitulinus SVMP04 by agar dilution method; type: functional; details: Mammaliicoccus vitulinus; method in brief: as §1
# [17] = tested on: Staphylococcus vitulinus; test: Antibacterial activity against mecA-negative Staphylococcus vitulinus SVMN12 by agar dilution method; type: functional; details: Mammaliicoccus vitulinus; method in brief: as §1
# [18] = tested on: Staphylococcus fleurettii; test: Antibacterial activity against methicillin-resistant mecA-positive Staphylococcus fleurettii SFMP07 by agar dilution method; type: functional; details: Mammaliicoccus fleurettii; method in brief: as §1
# [19] = tested on: Staphylococcus fleurettii; test: Antibacterial activity against methicillin-resistant mecA-positive Staphylococcus fleurettii SFMP05 by agar dilution method; type: functional; details: Mammaliicoccus fleurettii; method in brief: as §1
# [20] = tested on: Staphylococcus fleurettii; test: Antibacterial activity against methicillin-resistant mecA-positive Staphylococcus fleurettii SFMP04 by agar dilution method; type: functional; details: Mammaliicoccus fleurettii; method in brief: as §1
# [21] = tested on: Staphylococcus vitulinus; test: Antibacterial activity against methicillin-resistant mecA-positive Staphylococcus vitulinus SVMP01 by agar dilution method; type: functional; details: Mammaliicoccus vitulinus; method in brief: as §1
# [22] = tested on: Staphylococcus vitulinus; test: Antibacterial activity against mecA-negative Staphylococcus vitulinus SVMN11 by agar dilution method; type: functional; details: Mammaliicoccus vitulinus; method in brief: as §1
# [23] = tested on: Staphylococcus vitulinus; test: Antibacterial activity against methicillin-resistant mecA-positive Staphylococcus vitulinus SVMP06 by agar dilution method; type: functional; details: Mammaliicoccus vitulinus; method in brief: as §1
# [24] = tested on: Staphylococcus fleurettii; test: Antibacterial activity against mecA-negative Staphylococcus fleurettii SFMN02 by agar dilution method; type: functional; details: Mammaliicoccus fleurettii; method in brief: as §2
# [25] = tested on: Staphylococcus vitulinus; test: Antibacterial activity against mecA-negative Staphylococcus vitulinus SVMN07 by agar dilution method; type: functional; details: Mammaliicoccus vitulinus; method in brief: as §1
# [26] = tested on: Staphylococcus vitulinus; test: Antibacterial activity against mecA-negative Staphylococcus vitulinus SVMN09 by agar dilution method; type: functional; details: Mammaliicoccus vitulinus; method in brief: as §1
# [27] = tested on: Staphylococcus vitulinus; test: Antibacterial activity against mecA-negative Staphylococcus vitulinus SVMN06 by agar dilution method; type: functional; details: Mammaliicoccus vitulinus; method in brief: as §1
# [28] = tested on: Staphylococcus fleurettii; test: Antibacterial activity against methicillin-resistant mecA-positive Staphylococcus fleurettii SFMP02 by agar dilution method; type: functional; details: Mammaliicoccus fleurettii; method in brief: as §1
# [29] = tested on: Staphylococcus fleurettii; test: Antibacterial activity against mecA-negative Staphylococcus fleurettii SFMN01 by agar dilution method; type: functional; details: Mammaliicoccus fleurettii; method in brief: as §2
# [30] = Antibacterial activity against methicillin-resistant mecA-positive Staphylococcus sciuri subsp. sciuri ATCC 29062T by agar dilution method; type: functional; details: Mammaliicoccus sciuri; method in brief: as §1
# [31] = tested on: Staphylococcus fleurettii; test: Antibacterial activity against methicillin-resistant mecA-positive Staphylococcus fleurettii SFMP08 by agar dilution method; type: functional; details: Mammaliicoccus fleurettii; method in brief: as §1
# [32] = tested on: Staphylococcus vitulinus; test: Antibacterial activity against mecA-negative Staphylococcus vitulinus SVMN13 by agar dilution method; type: functional; details: Mammaliicoccus vitulinus; method in brief: as §2
# [33] = tested on: Staphylococcus vitulinus; test: Antibacterial activity against methicillin-resistant mecA-positive Staphylococcus vitulinus SVMP05 by agar dilution method; type: functional; details: Mammaliicoccus vitulinus; method in brief: as §1
# [34] = tested on: Staphylococcus vitulinus; test: Antibacterial activity against mecA-negative Staphylococcus vitulinus SVMN01 (ATCC 51145T) by agar dilution method; type: functional; details: Mammaliicoccus vitulinus; method in brief: as §2
Structure (SMILES),MIC [1],MIC [2],MIC [3],MIC [4],MIC [5],MIC [6],MIC [7],MIC [8],MIC [9],MIC [10],MIC [11],MIC [12],MIC [13],MIC [14],MIC [15],MIC [16],MIC [17],MIC [18],MIC [19],MIC [20],further results
CO/N=C(\C(=O)N[C@@H]1C(=O)N2C(C(=O)O)=CCS[C@H]12)c1csc(N)n1 [CEFTIZOXIME],0.5 µg/mL,0.5 µg/mL,128 µg/mL,1 µg/mL,0.5 µg/mL,0.25 µg/mL,2 µg/mL,2 µg/mL,0.5 µg/mL,0.25 µg/mL,32 µg/mL,32 µg/mL,0.5 µg/mL,1 µg/mL,0.25 µg/mL,0.5 µg/mL,0.5 µg/mL,4 µg/mL,4 µg/mL,64 µg/mL,MIC [21]: 0.5 µg/mL; MIC [22]: 1 µg/mL; MIC [23]: 0.5 µg/mL; MIC [24]: 2 µg/mL; MIC [25]: 0.5 µg/mL; MIC [26]: 0.5 µg/mL; MIC [27]: 0.5 µg/mL; MIC [28]: 32 µg/mL; MIC [29]: 2 µg/mL; MIC [30]: 2 µg/mL; MIC [31]: 32 µg/mL; MIC [32]: 0.25 µg/mL; MIC [33]: 1 µg/mL; MIC [34]: 4 µg/mL
CO[C@@]1(NC(=O)Cc2cccs2)C(=O)N2C(C(=O)O)=C(COC(N)=O)CS[C@@H]21 [CEFOXITIN],1 µg/mL,1 µg/mL,8 µg/mL,1 µg/mL,1 µg/mL,0.5 µg/mL,2 µg/mL,2 µg/mL,2 µg/mL,0.5 µg/mL,2 µg/mL,2 µg/mL,0.5 µg/mL,2 µg/mL,0.25 µg/mL,1 µg/mL,1 µg/mL,1 µg/mL,1 µg/mL,4 µg/mL,MIC [21]: 2 µg/mL; MIC [22]: 1 µg/mL; MIC [23]: 1 µg/mL; MIC [24]: 2 µg/mL; MIC [25]: 2 µg/mL; MIC [26]: 1 µg/mL; MIC [27]: 2 µg/mL; MIC [28]: 1 µg/mL; MIC [29]: 2 µg/mL; MIC [30]: 2 µg/mL; MIC [31]: 2 µg/mL; MIC [32]: 1 µg/mL; MIC [33]: 1 µg/mL; MIC [34]: 2 µg/mL
